core dimer inh: HCV core protein dimerization inhibition. TR-FRET GST/Flag-core106 dimerization, 1536-well. inhibition, % at 5 µM. 300,000 compounds, 0.33% hits. AID 1899;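 active = inhibition above the mean of all tested compounds plus 3 SD, set per screening campaign, cut at about 45% in these data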
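System: GST-tagged and Flag-tagged HCV core protein residues 1-106 / Input: core106 proteins, GST 13.5 nM and Flag 17 nM / Buffer or medium: KF-containing HEPES buffer, pH 7.45, DTT, CHAPS, BSA / Probe or stimulus: Eu-anti-GST and XL665-anti-Flag labelled anti-tag antibodies / Schedule: 4 h, 22.5 °C incubation / Technique: TR-FRET 671 and 617 nm emission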
NadD block: inhibitors of Staphylococcus aureus NadD. purified NadD enzyme, colorimetric absorbance read-out. inhibition, % at 20 µM. 360,000 compounds, 0.78% hits; in the data active = inhibition above about 26%
VIM-2 inh: blocks Pseudomonas aeruginosa VIM-2 metallo-beta-lactamase; purified VIM-2, nitrocefin hydrolysis, epi-absorbance fluorescence; inhibition, % at 5.6 µM; 290,000 compounds, 0.89% hits; AID 1527;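 active = inhibition above the mean of all tested compounds plus 3 SD, cutoff set per screening run, cut at about 7.5% in these data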;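 note: red hydrolysis product quenches plate fluorescence so inhibitors raise well fluorescence; 0% = enzyme with DMSO and 100% = DMSO without enzyme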
IMP-1 inh-1: blocks Pseudomonas aeruginosa IMP-1 metallo-beta-lactamase | purified IMP-1, nitrocefin hydrolysis, epi-absorbance fluorescence | inhibition, % at 5.6 µM | 290,000 compounds, 0.45% hits;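 active = inhibition above the mean plus 3 SD of all compounds in the same screening run, cut at about 4.5% in these data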;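 note: 0% = IMP-1 with DMSO and 100% = DMSO wells lacking enzyme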
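Assay system: purified IMP-1; Quantity: IMP-1 0.2 nM before substrate addition; Medium: HEPES buffer pH 7.1 with ZnSO4 and Brij 35; Incubation: 15 min enzyme–compound preincubation, then 25 min nitrocefin reaction, 25 °C; Signal: fluorescence quenching readout, ex 480/em 530 nm; Controls: DMSO with and without IMP-1; Repeats: singlicate testing.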
IMP-1 inh-2: selectivity counter-screen for VIM-2 inhibitors: IMP-1 metallo-beta-lactamase inhibitors. shares compounds with VIM-2 inh. purified IMP-1, nitrocefin hydrolysis, epi-absorbance fluorescence. inhibition, % at 5.6 µM. 1,300 tested, under 10 active. AID 1856; call rule not given here;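 note: 0% = enzyme with vehicle and 100% = vehicle without enzyme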
VIM-2 FRET ctr: counter-screen for VIM-2 inhibitors: epi-absorbance artifacts via FRET. shares compounds with VIM-2 inh. inhibition, % at 5.6 µM. 1,300 compounds, 23% hits. purified VIM-2, CCF2 FRET substrate hydrolysis;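 active = inhibition above the mean of all tested compounds plus 3 SD, cut at about 19% in these data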;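 note: 0% = VIM-2 plus DMSO and 100% = no enzyme wells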
TEM-1 inh: selectivity counter-screen for VIM-2 inhibitors: E. coli TEM-1 inhibitors; shares compounds with VIM-2 inh; Purified TEM-1, nitrocefin hydrolysis, epi-absorbance fluorescence; inhibition, % at 5.6 µM; 1,300 compounds, 3% hits; AID 1866;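 active = inhibition above that campaign's mean inhibition plus 3 SD, cut at about 0.46% in these data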;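 note: 0% = TEM-1 with DMSO and 100% = TEM-1 with 100 µM potassium clavulanate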
Target sequence (P62593 whole entry, looked up): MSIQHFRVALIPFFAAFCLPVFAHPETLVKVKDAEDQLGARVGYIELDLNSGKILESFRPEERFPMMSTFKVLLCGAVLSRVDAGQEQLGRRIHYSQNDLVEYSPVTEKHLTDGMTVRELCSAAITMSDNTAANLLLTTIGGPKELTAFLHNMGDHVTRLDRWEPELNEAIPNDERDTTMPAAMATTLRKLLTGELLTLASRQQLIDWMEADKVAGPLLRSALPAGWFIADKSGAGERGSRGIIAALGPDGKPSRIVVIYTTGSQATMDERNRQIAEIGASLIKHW
VIM-2 confirm 2: confirmation of P. aeruginosa VIM-2 metallo-beta-lactamase inhibitors. 1,300 compounds, 96% hits. shares compounds with VIM-2 inh. purified VIM-2, nitrocefin hydrolysis, epi-absorbance. AID 2187. inhibition, % at 5.6 µM;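 active = inhibition of the VIM-2 beta-lactamase enzyme above about 11% from the earlier first-round screen, limit read from the data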;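 note: 0% = VIM-2 with DMSO and 100% = buffer wells without enzyme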
* hit, by the source's call; nt = no result shown. A selection: hits, their analogues and other compounds. The true share with any hit is near 1.9%.

SMILES	core dimer inh	NadD block	VIM-2 inh	IMP-1 inh-1	IMP-1 inh-2	VIM-2 FRET ctr	TEM-1 inh	VIM-2 confirm 2
COc1ccc(OC)c(C2C(C(=O)c3ccco3)=C(O)C(=O)N2Cc2cccnc2)c1 (stereo not drawn)	1.3	4.4	61.1*	-1.5	-2.4	78.2*	-5.0	67.9*
Cc1c(Cl)cccc1NC(=S)N(CCN(C)C)C(C)c1ccco1 (stereo not drawn)	0.9	-4.8	-1.9	-1.9	nt	nt	nt	nt
CCN1CCN(c2cc(N3CCN(C(=O)c4ccco4)CC3)c3c4c(onc24)-c2ccccc2C3=O)CC1	-34.6	44.8*	23.3*	0.7	-2.5	-13.3	-10.1	20.8*
COc1ccccc1Nc1nc(N)nc(CCl)n1	-0.2	1.6	-2.4	-1.2	nt	nt	nt	nt
O=C(CSc1nnc(NC(=O)c2ccccc2[N+](=O)[O-])s1)NCC1CCCO1 (stereo not drawn)	0.2	-5.1	19.2*	-1.8	-3.3	34.7*	-6.1	23.0*
CC1(C)CC(=O)C2=C(C1)NC(SCC(=O)Nc1ccccc1)=C(C#N)C2c1ccco1 (stereo not drawn)	13.3	4.8	-2.5	-7.3	nt	nt	nt	nt
NC(=O)CC(c1ccccc1)c1ccc2c(c1)OCO2 (stereo not drawn)	nt	-4.3	-2.6	-4.0	nt	nt	nt	nt
CCOc1ccc2nc(N3CCCCCC3)sc2c1	-4.1	-5.9	-2.7	-1.8	nt	nt	nt	nt
CN1CCCC1CCNc1ccc2c(=O)c3ccccc3oc2c1 (stereo not drawn)	-6.9	-3.9	17.3*	-2.2	-2.1	-12.4	-13.7	27.5*
CCOC(=O)Cc1nnc(NC(=O)CSc2nnc3c4ccccc4n(C)c3n2)s1	11.8	15.5	16.9*	-3.0	-2.3	-0.7	-10.8	37.6*
O=C(O)/C=C\C(=O)Nc1ccccc1C(=O)N1CCC(O)(c2ccc(Cl)cc2)CC1	nt	0.1	nt	nt	nt	nt	nt	nt
COC(=O)c1[nH]c2c(c1C)C(=O)CC(c1cccc(OC)c1)C2 (stereo not drawn)	8.3	-4.0	0.5	-2.6	nt	nt	nt	nt
O=C(O)c1ccccc1C(=O)c1ccc(Oc2ccccc2)cc1	3.6	-4.0	21.8*	-1.1	-4.1	44.0*	-3.6	24.4*
Cc1ccc(-c2n[nH]c(=O)c3ccccc23)cc1S(=O)(=O)NCCO	-1.2	3.3	1.3	-1.4	nt	nt	nt	nt
Cc1ccc(-c2ccc(S(=O)(=O)Nc3cccnc3)cc2)cc1	-3.8	13.2	-2.3	-1.6	nt	nt	nt	nt
CCN(CC)C(=O)c1cc2c(=O)n3cccc(C)c3nc2s1	4.7	-1.8	15.8*	-2.2	-3.6	-9.5	-3.3	19.8*
O=C(N/N=C/c1cc2ccccc2[nH]1)c1ccccc1Cl	-8.6	0.5	-2.4	-1.5	nt	nt	nt	nt
CCCCN(CC)C(=O)c1cc2c(=O)n3cccc(C)c3nc2s1	0.9	1.3	12.2*	-1.3	-2.3	-5.4	-3.7	19.5*
COc1ccc(CNC(=O)CN2c3ccccc3S(=O)(=O)c3ccccc32)cc1	13.3	0.7	-1.4	-1.3	nt	nt	nt	nt
COc1ccc(OC)c(Nc2c3c(nc4ccccc24)CCC3)c1	-0.5	-3.1	12.7*	-0.9	-2.8	-4.9	-5.1	19.9*
CC1CN(CCCCOc2ccc(F)cc2)CC(C)O1 (stereo not drawn)	2.5	-5.0	-1.9	-2.3	nt	nt	nt	nt
CCOc1ccc(CCNC(=O)c2ccc(OCc3c(C)noc3C)cc2)cc1OCC	-2.5	-4.9	nt	nt	nt	nt	nt	nt
c1ccc2c(c1)ncn2-c1ccc(-c2ccnc3ncnn23)cc1	5.2	1.7	30.3*	-3.4	-2.0	-9.8	-3.3	64.8*
CCN(CC)S(=O)(=O)c1ccc(C(=O)NCc2ccc3[nH]c4c(c3c2)CCCC4)cc1	32.2	6.4	13.7*	-0.4	-0.5	28.3*	-4.1	20.0*
CN1CCN(c2ccc(NC(=O)c3ccc(Br)o3)cc2)CC1	-0.6	-0.5	13.6*	-2.3	-3.0	3.1	-6.4	30.9*
SMILES	core dimer inh	NadD block	VIM-2 inh	IMP-1 inh-1	IMP-1 inh-2	VIM-2 FRET ctr	TEM-1 inh	VIM-2 confirm 2
CN(C(=O)CSc1nc2ccccc2[nH]1)C1CCS(=O)(=O)C1 (stereo not drawn)	nt	-6.0	nt	nt	nt	nt	nt	nt
O=C(O)Cn1c2c(c3ccccc31)CSc1ccc(Cl)cc1-2	10.1	5.3	15.2*	2.0	-0.5	11.8	-3.9	19.9*
O=C(CCNC(=O)c1ccccc1Cl)Nc1cc(S(=O)(=O)N2CCOCC2)ccc1N1CCCC1	-3.8	-0.4	-1.0	-2.8	nt	nt	nt	nt
COc1ccc(-c2cc(C(=O)OCC(=O)c3c(N)n(C)c(=O)n(C)c3=O)c3ccccc3n2)cc1	16.6	11.2	-1.6	-1.8	nt	nt	nt	nt
Cc1ccc2cccc(NC3OC(=O)c4ccccc43)c2n1 (stereo not drawn)	-7.5	-2.3	13.9*	-1.1	-3.5	-3.4	-6.8	4.5
Nc1ccc(N2CCN(CCCCN3C(=O)C4CCCN4C3=O)CC2)cc1 (stereo not drawn)	-8.9	5.3	24.5*	-2.5	-9.9	-6.3	-6.4	10.6*
CCN(CC)CCNc1cc(C)c(C#N)c2nc3ccccc3n12	-2.4	-1.7	21.6*	-3.1	-3.2	-7.6	-6.1	37.2*
COc1ccc(/C=C2/Sc3ccc(C(=O)NCCCN4CCOCC4)cc3NC2=O)cc1OC	-34.3	-8.1	21.5*	-4.0	-3.7	19.0*	-13.0	25.0*
OC(Cn1ccnc1)c1ccc(Cl)cc1Cl (stereo not drawn)	-0.8	-3.2	-2.6	-4.2	nt	nt	nt	nt
O=C(NCCC(F)(F)F)C1Cc2c(-c3ccc(Cl)cc3)ccnc2O1 (stereo not drawn)	nt	0.9	nt	nt	nt	nt	nt	nt
O=C(N=Nc1c(O)[nH]c2ccc([N+](=O)[O-])cc12)c1ccccc1Cl	2.4	-3.0	-2.8	-3.2	nt	nt	nt	nt
Cc1ccnc(Nc2nc(-c3ccc(O)cc3O)cs2)c1	2.7	5.6	-1.8	-1.4	nt	nt	nt	nt
COc1ccc(C(=O)Nc2ccc(N3CCN(C)CC3)cc2)cc1OC	4.5	-2.7	24.0*	-5.4	-3.0	2.6	-6.0	38.6*
O=C(CSc1nnc(NC(=O)c2ccccc2F)s1)NCC1CCCO1 (stereo not drawn)	-2.9	3.0	15.0*	-1.9	-3.1	28.2*	-6.8	17.4*
CN(C)S(=O)(=O)c1ccc(C(=O)NCc2ccc3[nH]c4c(c3c2)CCCC4)cc1	6.5	5.3	13.6*	3.1	0.8	28.0*	-2.1	25.5*
CCN1CCCC1CNC(=O)c1ccc2c(c1)NC(=O)/C(=C\c1ccc(OC)c(OC)c1)S2 (stereo not drawn)	-16.0	6.2	21.2*	0.8	-4.0	13.6	-6.9	24.3*
COc1ccccc1-c1n[nH]c(=S)n1Cc1ccccc1	1.2	1.6	25.4*	-2.3	-3.3	52.2*	-9.4	34.0*
Cc1c(O[C@@H]2O[C@H](CO)[C@@H](O)[C@H](O)[C@H]2O)ccc2c1oc(=O)c1ccccc12	nt	-3.9	25.3*	-3.9	-2.7	-0.1	-8.2	35.5*
O=C(CNC(=O)c1ccco1)Nc1ccc(Cl)cc1	4.2	-6.5	-1.9	-2.8	nt	nt	nt	nt
COc1ccc(C(=O)N2CCN(C(C)=O)CC2)cc1S(=O)(=O)N1CCOCC1	-3.6	0.6	3.7	-0.8	nt	nt	nt	nt
CCN(C(=O)c1cc2c(=O)n3ccccc3nc2s1)C1CCCCC1	9.8	4.2	2.9	-3.5	nt	nt	nt	nt
CCS(=O)(=O)N1Cc2ccccc2CC1C(=O)N(C)CC(=O)Nc1ccc(F)c(F)c1F (stereo not drawn)	2.2	-8.0	nt	nt	nt	nt	nt	nt
